# Like-named read-outs stand apart in the source and are kept apart here.
# What was measured:
# hGR = molecular target: T1, hGR (Homo sapiens, UniProt P00390); test: Inhibition of human glutathione reductase; assay type: biochemical; conditions: for Inhibition of hGR: at 2 mM (concentrations as high as 2 mM); for IC50: read-out: hGR IC50; for hGR IC50 fold higher than for TGR: selectivity TGR versus hGR
# T1 sequence (P00390 44-522): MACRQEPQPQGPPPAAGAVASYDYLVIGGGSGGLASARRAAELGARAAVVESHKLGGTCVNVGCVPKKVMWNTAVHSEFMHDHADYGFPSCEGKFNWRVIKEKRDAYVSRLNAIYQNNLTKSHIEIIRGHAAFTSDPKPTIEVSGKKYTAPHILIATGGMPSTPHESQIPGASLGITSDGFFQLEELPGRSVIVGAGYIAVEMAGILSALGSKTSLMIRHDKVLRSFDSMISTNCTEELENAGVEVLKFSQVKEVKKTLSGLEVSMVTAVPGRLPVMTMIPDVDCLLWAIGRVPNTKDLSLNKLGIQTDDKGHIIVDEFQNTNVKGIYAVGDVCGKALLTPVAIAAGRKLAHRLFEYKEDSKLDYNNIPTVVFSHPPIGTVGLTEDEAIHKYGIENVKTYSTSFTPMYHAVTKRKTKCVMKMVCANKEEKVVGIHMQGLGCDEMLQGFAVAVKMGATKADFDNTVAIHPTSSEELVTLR
# S. mansoni schistosomula = test: Schistosomula; parameters: species or system Schistosoma mansoni
# [1] = molecular target: T2, TGR (GSSG reducing activity) (Schistosoma mansoni, UniProt Q962Y6); test: TGR inhibition assay, GSSG reduction; assay type: biochemical; conditions: read-out: IC50 (GSSG); GSSG as substrate
# T2 sequence (Q962Y6 1-598): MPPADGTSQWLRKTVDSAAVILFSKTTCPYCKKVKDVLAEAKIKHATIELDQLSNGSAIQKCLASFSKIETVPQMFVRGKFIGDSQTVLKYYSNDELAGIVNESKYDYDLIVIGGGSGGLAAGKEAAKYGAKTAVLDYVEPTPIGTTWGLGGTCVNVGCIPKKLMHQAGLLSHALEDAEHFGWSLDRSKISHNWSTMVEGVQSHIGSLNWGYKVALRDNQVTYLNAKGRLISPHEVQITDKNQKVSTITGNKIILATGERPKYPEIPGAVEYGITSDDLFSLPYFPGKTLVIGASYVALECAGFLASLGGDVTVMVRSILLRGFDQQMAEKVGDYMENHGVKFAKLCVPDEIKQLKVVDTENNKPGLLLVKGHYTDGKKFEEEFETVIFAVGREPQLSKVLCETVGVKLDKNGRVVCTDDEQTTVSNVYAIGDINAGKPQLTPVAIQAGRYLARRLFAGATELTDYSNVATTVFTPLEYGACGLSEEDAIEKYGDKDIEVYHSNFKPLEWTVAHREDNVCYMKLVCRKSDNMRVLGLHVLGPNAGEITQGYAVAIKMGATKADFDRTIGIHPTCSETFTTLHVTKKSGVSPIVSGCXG
# Method in brief: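 Recombinant wild-type S. mansoni TGR (selenoprotein) was expressed in E. coli BL21 (DE3) with a His-SUMO tag. The tag was removed, leaving Gly-Ser-His at the N-terminus. Inhibition was measured as enzymatic GSSG reduction, run in triplicate.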
# [2] = tested on: S. mansoni juvenile worms; test: Ex vivo juvenile worm killing, continuous exposure; parameters: species or system Schistosoma mansoni
# S. mansoni adult worms [3] = test: Ex vivo adult worm killing, continuous exposure; parameters: species or system Schistosoma mansoni; conditions: for LD50 against S. mansoni adult worms: 5 days incubation, media and compounds replaced daily
# [4] = tested on: S. haematobium adult worms; test: Ex vivo adult worm killing, continuous exposure; conditions: 10 μM
# [5] = molecular target: T3, TGR (DTNB reducing activity) (Schistosoma mansoni, UniProt Q962Y6); test: TGR inhibition confirmatory assay, DTNB reduction; assay type: biochemical
# T3 sequence (Q962Y6 1-598): T2 sequence (Q962Y6 1-598)
# S. mansoni adult worms [6] = test: Brief; parameters: species or system Schistosoma mansoni
# Schistosoma mansoni TGR = conditions: read-out: TGR IC50 qHTS, cited from earlier work
# [7] = cited from earlier work
# TGR [8] = molecular target: T4, TGR (Schistosoma mansoni, UniProt Q962Y6); test: TGR dimer/monomer analysis by native PAGE; conditions: native PAGE after reaction with compound
# T4 sequence (Q962Y6 1-598): T2 sequence (Q962Y6 1-598)
# [9] = molecular target: TGR activities (DTNB and GSSG reduction) in S. mansoni adult worms (Schistosoma mansoni, UniProt Q962Y6); test: TGR activity in homogenates of treated worms; conditions: worms cultured in 50 μM compound, harvested before any worm death
# Method in brief: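 Adult S. mansoni from infected Swiss-Webster mice, about 10 worm pairs per 1 mL RPMI with 10% FCS, 10 mM glutamine and penicillin/streptomycin, pre-cultured 24 h. Exposed to 50 μM compound in DMSO, refreshed daily; DMSO controls. Worms collected at set times, washed, homogenized and centrifuged; protein measured. NADPH-dependent DTNB and GSSG reduction assayed in triplicate versus time-matched controls.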
# S. japonicum adult worms = test: Ex vivo adult worm killing, continuous exposure; conditions: 12.5 μM, 120 h
# TGR [10] = molecular target: T4, TGR; test: NADPH oxidase activity of inhibited TGR; assay type: biochemical; conditions: for H2O2 production compared with untreated TGR: Amplex Red and horseradish peroxidase; for Decrease of NADPH consumption compared with uninhibited TGR: after treatment and desalting
# TGR [11] = molecular target: T4, TGR; test: NADPH-dependence and reversibility of TGR inhibition; assay type: biochemical; conditions: for Reversibility of TGR inhibition: incubation with NADPH, activity 30 minutes and 3 hours after desalting
# schistosomes = conditions: cited from earlier work
# parasites = conditions: 5 μM (physiological concentration); cited from earlier work
# Schistosoma mansoni = conditions: overnight exposure; cited from earlier work
# [12] = read-out: IC50 (DTNB), DTNB as substrate
# [13] = read-out: TGR IC50 Confirm, confirmatory assay
# [14] = 20 μM, then 5 days in media without compound
# [15] = PubChem BioAssay, ref AID485364
# [16] = 50 μM, then 5 days in media without compound
# [17] = 100 μM, then 5 days in media without compound
Structure (SMILES),Inhibition of hGR (hGR),"Sm Somula, dead (S. mansoni schistosomula; 10 μM, 24 h)",IC50 [1] [nM],LD50 against S. mansoni adult worms (S. mansoni adult worms [3]) [µM],"IC50 [5, 12] [nM]","IC50 [5, 13] [nM]",S. mansoni adult worm killing after 1 hr exposure (S. mansoni adult worms [6]; [14]),IC50 (Schistosoma mansoni TGR; [15]) [nM],also measured
COC(=O)CS(=O)(=O)c1nnc(C(Cc2ccccc2)NC(=O)OC(C)(C)C)o1 (stereo not shown) [Compound 1],did not inhibit,10 μM 24 h 99% d^‡,390 ± 70,8.41,330 ± 70,330,60%,,"Sm juvenile, dead ([2]; 10 μM, 120 h): 10 μM 120 h 39% d^‡; Adult worms Sh, dead ([4]; 144 h): 10 μM 144 h 67% d^‡"
CCN(c1ccccc1)S(=O)(=O)c1ccc(NC(=O)c2nc(S(C)(=O)=O)ncc2Cl)cc1 [Compound 2],did not inhibit,10 μM 24 h 100% d^‡,230 ± 30,9.07,210 ± 20,210,40%,398,"Sm juvenile, dead ([2]; 10 μM, 24 h): 10 μM 24 h 100% d^‡"
O=c1c(Cl)c(-n2cc(CO)nn2)cnn1-c1ccccc1 [Compound 3],19%,10 μM 24 h 100% d^‡,2490 ± 110,4.9,2840 ± 80,2840,about 10%,,"Sm juvenile, dead ([2]; 10 μM, 48 h): 10 μM 48 h 100% d^‡; Adult worms Sm, dead (S. mansoni adult worms [3]; 10 μM, 72 h): 10 μM 72 h 100% d^‡; Adult worms Sh, dead ([4]; 96 h): 10 μM 96 h 100% d^‡; IC50 (Schistosoma mansoni TGR; ref Li et al. 2015 [18]): 6300 nM; S. mansoni adult worm killing after 1 hr exposure (S. mansoni adult worms [6]; [16]): 80%"
"O=[N+]([O-])c1ccc2c(c1)S(=O)(=O)C=C2 [Compound 4, Stattic]",,10 μM 24 h 100% d^‡,2200 ± 200,7.08,2010 ± 140,2010,about 10%,,"IC50 (hGR): 30700 nM; hGR IC50 fold higher than for TGR (hGR): 15 fold; Sm juvenile, dead ([2]; 10 μM, 72 h): 10 μM 72 h 100% d^‡; Tolerability in animal models ([7]; animal models of different diseases): well tolerated; Adult worms Sm, dead (S. mansoni adult worms [3]; 10 μM, 144 h): 10 μM 144 h 76% d^‡; IC50 (Schistosoma mansoni TGR; ref Li et al. 2015 [18]): 5440 nM; Monomer formation of TGR (TGR [8]): No evidence for monomer formation; S. mansoni adult worm killing after 1 hr exposure (S. mansoni adult worms [6]; [16]): 100%"
"COc1ccc([N+](=O)[O-])c(S(=O)(=O)c2ccc(Cl)cc2)n1 [Compound 5, TRi-1]",,10 μM 24 h 100% d^‡,50 ± 10,10.1,60 ± 10,60,about 10%,100,"IC50 (hGR): 104000 nM; hGR IC50 fold higher than for TGR (hGR): 1700 fold; Sm juvenile, dead ([2]; 10 μM, 120 h): 10 μM 120 h 57% d^‡; Tolerability in animal models ([7]; in vivo): well tolerated; S. mansoni adult worm killing after 1 hr exposure (S. mansoni adult worms [6]; [16]): 60%"
CCOC(=O)C(C(=O)OCC)c1cc(Br)c2noc3c2c1C(=O)c1ccccc1-3 [Compound 6],25%,,150 ± 20,,140 ± 10,140,,631,"Inhibition of TGR activity (DTNB and GSSG reduction) in worm homogenates [9]: ~ 60%; S. mansoni adult worm killing after 1 hr exposure (S. mansoni adult worms [6]; all concentrations tested (10, 20, 50, 100 μM)): no worm killing"
Oc1ccc(CNc2cccc(C(F)(F)F)c2)c2cccnc12 [Compound 7],did not inhibit,,130 ± 30,18.2,90 ± 20,90,10%,316,"Sm Somula, dead (S. mansoni schistosomula; 12.5 μM, 120 h): 12.5 μM 120 h 61% d^‡; Adult worms Sj, dead (S. japonicum adult worms): 12.5 μM 120 h no killing; Sm juvenile, dead ([2]; 12.5 μM, 120 h): 12.5 μM 120 h 8% d^‡; Adult worms Sm, dead (S. mansoni adult worms [3]; 12.5 μM, 120 h): 12.5 μM 120 h 43% d^‡; Cytotoxicity against mammalian cells compared with schistosome worms (Vero cells): notable exception; S. mansoni adult worm killing after 1 hr exposure (S. mansoni adult worms [6]; [17]): 80%; H2O2 production compared with untreated TGR (TGR [10]): less H2O2 than untreated TGR; Induction of NADPH oxidase activity in TGR (NADPH consumption, superoxide production) (TGR [10]; TGR 500 nM, NADPH 100 μM, 30 min, 20 μM for 1, 2, 5-8, 50 μM for 3 and 4, desalted): lowest NADPH oxidase activity; Decrease of NADPH consumption compared with uninhibited TGR (TGR [10]): about 50%"
COc1ccc(C(Nc2cc(C)ccn2)c2ccc3ccc(C)nc3c2O)cc1 (stereo not shown) [Compound 8],did not inhibit,,330 ± 50,12.4,130 ± 40,130,10%,398,"Sm Somula, dead (S. mansoni schistosomula; 10 μM, 120 h): 10 μM 120 h 20% d^‡; Adult worms Sj, dead (S. japonicum adult worms): 12.5 μM 120 h 56% d^‡; Sm juvenile, dead ([2]; 10 μM, 120 h): 10 μM 120 h 24% d^‡; Adult worms Sm, dead (S. mansoni adult worms [3]; 12.5 μM, 120 h): 12.5 μM 120 h 53% d^‡; S. mansoni adult worm killing after 1 hr exposure (S. mansoni adult worms [6]; [17]): 30%; Reversibility of TGR inhibition (TGR [11]): reversible inhibition; H2O2 production compared with untreated TGR (TGR [10]): same low amounts of H2O2 as untreated TGR"
CC(=O)OC[C@H]1O[C@@H]([S-])[C@H](OC(C)=O)[C@@H](OC(C)=O)[C@@H]1OC(C)=O.CCP(CC)CC.[Au+] [auranofin],,,,,,,,,"Cure of infected mice (schistosomes): partially cure infected mice; Killing of parasites in culture (parasites): kill parasites rapidly; TGR inhibition in the absence of NADPH (TGR [11]; compounds at 20 times the IC50, TGR 50 nM, incubation without NADPH, desalting): found to inhibit TGR; Reversibility of TGR inhibition (TGR [11]): irreversible inhibitors of TGR; H2O2 production compared with untreated TGR (TGR [10]): same low amounts of H2O2 as untreated TGR; Decrease of NADPH consumption compared with uninhibited TGR (TGR [10]): about 50%"
"Cc1c(-c2cnccn2)ssc1=S [oltipraz, reference compound]",,,,2,,,,,
"O=C(C1CCCCC1)N1CC(=O)N2CCc3ccccc3C2C1 (stereo not shown) [praziquantel, reference compound]",,,,0.5,,,,,S. mansoni adult worm killing after 1 hr exposure (S. mansoni adult worms [6]; [17]): 20%; LD50 of praziquantel (Schistosoma mansoni): 40 µM

# Reference: paper PMC7072008 (ACS infectious diseases, 2020)
